Active and inactive are the calls of the source. The calls are words filed in the database; no cut-off is given here.
What was measured:
[1] = Antioxidant activity assessed as DPPH radical scavenging activity at 20 uM after 30 mins under dark condition by DPPH assay relative to control; format: functional
Outline: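 Test compound at 20 µM (solution strength) mixed with 0.5 mM DPPH solution and kept in the dark for 30 min. Absorbance read at 517 nm. % inhibition = (A0−At)/A0 × 100. Ascorbic acid used as standard. Run in triplicate.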

[2] = target: Cholinesterase (Homo sapiens, UniProt P06276); experiment: Inhibition of human serum BChE using butyrylthiocholine iodide as substrate preincubated for 10 mins followed by substrate addition and measured for 10 mins by DTNB reagent based Ellman's method; format: cell-free
Sequence of Cholinesterase (Homo sapiens, UniProt P06276) (P06276 whole entry): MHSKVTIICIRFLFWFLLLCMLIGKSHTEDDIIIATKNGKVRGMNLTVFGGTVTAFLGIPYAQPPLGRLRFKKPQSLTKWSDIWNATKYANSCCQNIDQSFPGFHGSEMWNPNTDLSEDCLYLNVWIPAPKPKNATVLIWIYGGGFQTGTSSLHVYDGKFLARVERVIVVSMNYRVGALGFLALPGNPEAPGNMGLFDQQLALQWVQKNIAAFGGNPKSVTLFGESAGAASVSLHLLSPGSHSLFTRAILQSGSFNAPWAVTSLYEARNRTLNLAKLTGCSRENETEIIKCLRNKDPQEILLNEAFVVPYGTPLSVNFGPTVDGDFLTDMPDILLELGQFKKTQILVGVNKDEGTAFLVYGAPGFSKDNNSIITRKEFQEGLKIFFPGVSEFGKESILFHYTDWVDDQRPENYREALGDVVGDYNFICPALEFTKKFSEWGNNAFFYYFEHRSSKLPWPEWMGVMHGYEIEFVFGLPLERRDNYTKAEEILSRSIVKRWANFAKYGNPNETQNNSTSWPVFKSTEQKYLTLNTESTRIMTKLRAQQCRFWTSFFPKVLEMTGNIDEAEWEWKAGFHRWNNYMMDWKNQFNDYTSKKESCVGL
Outline: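 Enzyme is BChE from human serum, 0.02 units/ml in 0.1% gelatin pH 7.4, preincubated with compound 10 min at 37 °C. Then 0.1 M phosphate containing 340 µM DTNB and 550 µM BTCI added. A412 followed 10 min at 37 °C. DMSO ≤1%. IC50 from nonlinear log-inhibitor fit, n=3.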

[3] = target: T1, Acetylcholinesterase (Homo sapiens, UniProt P22303); experiment: Inhibition of human erythrocyte AChE using acetylthiocholine iodide as substrate preincubated for 10 mins followed by substrate addition and measured for 10 mins by DTNB reagent based Ellman's method; format: tissue-based
T1 sequence (P22303 whole entry): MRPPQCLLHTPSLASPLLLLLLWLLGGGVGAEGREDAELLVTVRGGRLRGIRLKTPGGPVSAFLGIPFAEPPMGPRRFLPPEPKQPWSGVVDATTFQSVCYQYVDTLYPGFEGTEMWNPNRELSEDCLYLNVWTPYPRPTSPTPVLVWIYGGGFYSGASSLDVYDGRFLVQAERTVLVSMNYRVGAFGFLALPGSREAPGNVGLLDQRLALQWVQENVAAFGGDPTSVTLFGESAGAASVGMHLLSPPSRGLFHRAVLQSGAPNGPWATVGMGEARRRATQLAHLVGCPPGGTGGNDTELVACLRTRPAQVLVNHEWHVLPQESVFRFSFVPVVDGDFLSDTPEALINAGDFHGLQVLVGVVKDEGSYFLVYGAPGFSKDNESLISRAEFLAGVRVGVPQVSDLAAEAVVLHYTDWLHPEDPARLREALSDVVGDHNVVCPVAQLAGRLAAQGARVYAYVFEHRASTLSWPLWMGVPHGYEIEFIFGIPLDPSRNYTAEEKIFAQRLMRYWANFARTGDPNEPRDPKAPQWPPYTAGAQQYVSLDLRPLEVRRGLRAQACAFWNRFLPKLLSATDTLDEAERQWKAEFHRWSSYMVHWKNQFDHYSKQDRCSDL

[4] = test system: SH-SY5Y; experiment: Neuroprotection against amyloid beta (25 to 35)-induced toxicity in human SH-SY5Y cells assessed as cell viability at 10 uM preincubated for 2 hrs followed by incubation with amyloid beta (25 to 35) for 24 hrs relative to control; format: functional; details: time 26 hrs, read-out: Activity
[5] = target: T1, Acetylcholinesterase; experiment: Inhibition of human AChE-induced amyloid beta(1 to 42) aggregation incubated for 48 hrs by thioflavin-T fluorescence method; details: dose microM 5-20, time 48.0 hrs
Outline: (§1)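 Aβ1-42 (10 µM) incubated with hAChE ([…]) with or without compound (5, 10 and 20 µM) at 37 °C for 48 h, DMSO below 1%. ThT then added at 5 µM. Fluorescence read at ex 485/em 528 nm. % inhibition taken from intensities with vs without inhibitor. Run in triplicate.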

[6] = Acute toxicity in Swiss albino mouse assessed as convulsion at 500 mg/kg, po measured for 14 days; format: organism-based; details: in vivo, 336 h, time 14 day
Outline: (§2)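 Adult male Swiss albino mice, 25-30 g, dosed orally following OECD 423 at various doses up to 500 mg/kg. Watched at 30 min, 2 h, 4 h and 24 h for autonomic and behavioural changes. Followed for 14 days for tremors, convulsions, salivation, diarrhea, lethargy, sleep and coma.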

[7] = test system: Mus musculus; experiment: (§3) Reversal of scopolamine-induced memory cognitive memory impairment in po dosed Swiss albino mouse assessed as increase in transfer latency time administered once daily for 7 days and administered with scopolamine at 30 mins after compound challenge on 7th day and measured during retention trial on day 7 by passive avoidance test; format: functional, organism-based; details: dose mg/kg 2.5-10, time 7.0 day
Outline: (§4)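 Dosing as for the Y-maze: p.o. in CMC daily for 7 days, scopolamine 0.5 mg/kg i.p. on day 7, six mice per group. Apparatus is a two-compartment lit/dark box. Acquisition begins 5 min after scopolamine, with the mouse held in the lit side for 30 s. Latency to enter the dark side recorded as transfer latency time. No foot shock in the retention trial.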

[8] = test system: Mus musculus; experiment: Ex vivo inhibition of Swiss mouse brain AChE using ACTI as substrate at 10 mg/kg, po administered once daily for 7 days and administered with scopolamine at 30 mins after compound challenge on 7th day and measured on day 7 by Ellman's method; format: functional, organism-based; details: time 7.0 day
Outline: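 Male Swiss albino mice dosed p.o. daily for 7 days in 0.3% CMC. Scopolamine 0.5 mg/kg i.p. given 30 min after the day-7 dose. Brain homogenate supernatant incubated with 0.1 M phosphate pH 7.4 and DTNB for 10 min at 37 °C. ATCI then added from a 7.5 mM stock. A412 followed for 10 min. Expressed as ACh hydrolysed/min/mg protein (Lowry).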

[9] = Acute toxicity in Swiss albino mouse assessed as mortality at 500 mg/kg, po observed for 24 hrs; format: organism-based; details: in vivo; outline: as §2
[10] = Acute toxicity in Swiss albino mouse assessed as feeding behavior at 500 mg/kg, po observed for 24 hrs; format: organism-based; details: in vivo; outline: as §2
[11] = Acute toxicity in Swiss albino mouse assessed as tremor at 500 mg/kg, po measured for 14 days; format: organism-based; details: in vivo, 336 h, time 14 day; outline: as §2
[12] = test system: Mus musculus; experiment: (§5) Antioxidant activity in scopolamine-induced memory impairment Swiss albino mouse model assessed as reduction in scopolamine-induced oxidative stress by measuring increase in total non-protein thiol level at 10 mg/kg, po administered once daily for 7 days and administered with scopolamine at 30 mins after compound challenge on 7th day; format: functional, organism-based; details: time 7.0 day
Outline: (§6)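 Male Swiss albino mice, six per group. Compound suspended in 0.3% w/v CMC, given p.o. once daily for 7 days. Scopolamine HBr 0.5 mg/kg i.p., in water, given 30 min after dosing on day 7. After behavioural tests, whole brain homogenised in 10 mM PBS pH 7.4 and supernatant used. Protein by Lowry method. For MDA (TBARS), supernatant incubated 2 h at 37 °C, TCA-precipitated, heated with 0.67% thiobarbituric acid at 50 °C for 10 min, A532, expressed as moles MDA/mg protein. For nonprotein thiol (Sedlak–Lindsay), TCA supernatant in Tris-EDTA pH 8.9 reacted with DTNB, A412 within 5 min, expressed as µM/mg protein.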

[13] = Acute toxicity in Swiss albino mouse assessed as diarrhea at 500 mg/kg, po measured for 14 days; format: organism-based; details: in vivo, 336 h, time 14 day; outline: as §2
[14] = Acute toxicity in Swiss albino mouse assessed as lacrimation at 500 mg/kg, po observed for 24 hrs; format: organism-based; details: in vivo; outline: as §2
[15] = Acute toxicity in Swiss albino mouse assessed as salivation at 500 mg/kg, po measured for 14 days; format: organism-based; details: in vivo, 336 h, time 14 day; outline: as §2
[16] = Acute toxicity in Swiss albino mouse assessed as sleep at 500 mg/kg, po measured for 14 days; format: organism-based; details: in vivo, 336 h, time 14 day; outline: as §2
[17] = Effective permeability of compound in PBS buffer at pH 7.4 at 25 ug/ml incubated for 20 hrs by PAMPA-BBB assay
[18] = test system: Mus musculus; experiment: as §3, with “spontaneous alteration rate” for “transfer latency time”, “for 5 mins” for “during retention trial”, “Y-maze” for “passive avoidance”; format: functional, organism-based; details: dose mg/kg 2.5-10, time 7.0 day
Outline: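 Male Swiss albino mice, six per group. Compound given p.o. in 0.3% CMC daily for 7 days, at 2.5, 5 or 10 mg/kg. Scopolamine 0.5 mg/kg i.p. given 30 min after the day-7 dose. Each mouse placed in a three-arm Y-maze and arm entries and alternations recorded over 5 min. % alternation = alternations/(total entries−2) × 100.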

[19] = target: T1, Acetylcholinesterase; experiment: Inhibition of human AChE-induced amyloid beta(1 to 42) aggregation at Abeta:compound concentration ratio of 1:2 incubated for 48 hrs by thioflavin-T fluorescence method; outline: as §1
[20] = test system: Mus musculus; experiment: as §5, with “SOD” for “total non-protein thiol”; format: functional, organism-based; details: time 7.0 day
Outline: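 Same mouse dosing and brain supernatant preparation as the oxidative-stress assays. For SOD, supernatant mixed with reagent containing 0.1 mM EDTA, 24 µM NBT and 50 mM Na2CO3, plus hydroxylamine hydrochloride. Assay at pH 10.2, absorbance read at 560 nm.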

[21] = test system: Mus musculus; experiment: Antioxidant activity in scopolamine-induced memory impairment Swiss albino mouse model assessed as reduction in scopolamine-induced oxidative stress by measuring decrease in malondialdehyde level at 10 mg/kg, po administered once daily for 7 days and administered with scopolamine at 30 mins after compound challenge on 7th day by TBARS assay; format: functional, organism-based; details: time 7.0 day; outline: as §6
[22] = target: T1, Acetylcholinesterase; experiment: Non-competitive inhibition of human erythrocyte AChE using acetylthiocholine iodide as substrate at 0.15 to 0.6 uM preincubated for 10 mins followed by substrate addition and measured for 10 mins by Ellman's method based Line-weaver Burk plot analysis; format: tissue-based
[23] = test system: Mus musculus; experiment: as §3, with “acquisition” for “retention”; format: functional, organism-based; details: dose mg/kg 2.5-10, time 7.0 day; outline: as §4
[24] = in vitro; details: human, SH-SY5Y cells
[25] = target: Cholinesterase (Equus caballus, UniProt P81908); experiment: Inhibition of equine serum BChE using butyrylthiocholine iodide as substrate incubated for 30 mins followed by substrate addition and measured for 20 mins by Ellman's method
Sequence of Cholinesterase (Equus caballus, UniProt P81908) (P81908 whole entry): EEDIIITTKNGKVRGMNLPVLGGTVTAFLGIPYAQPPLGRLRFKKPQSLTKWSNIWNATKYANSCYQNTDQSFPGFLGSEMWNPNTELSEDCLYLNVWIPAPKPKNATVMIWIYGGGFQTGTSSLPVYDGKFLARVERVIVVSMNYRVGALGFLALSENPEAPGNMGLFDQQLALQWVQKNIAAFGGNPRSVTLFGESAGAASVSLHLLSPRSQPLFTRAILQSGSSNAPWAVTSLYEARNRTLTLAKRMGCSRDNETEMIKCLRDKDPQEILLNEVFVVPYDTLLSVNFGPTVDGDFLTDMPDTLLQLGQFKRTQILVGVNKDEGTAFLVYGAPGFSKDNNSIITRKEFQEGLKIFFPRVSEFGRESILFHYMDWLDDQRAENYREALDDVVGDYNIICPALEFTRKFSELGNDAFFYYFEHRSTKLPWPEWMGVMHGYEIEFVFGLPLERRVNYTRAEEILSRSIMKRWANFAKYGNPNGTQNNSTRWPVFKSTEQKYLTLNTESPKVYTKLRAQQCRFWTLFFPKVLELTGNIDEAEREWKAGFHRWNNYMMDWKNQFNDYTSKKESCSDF

[26] = target: Acetylcholinesterase (Electrophorus electricus, UniProt O42275); experiment: Inhibition of recombinant Electric eel AChE incubated for 15 mins by amplex red reagent based fluorescence assay
Sequence of Acetylcholinesterase (Electrophorus electricus, UniProt O42275) (O42275 whole entry): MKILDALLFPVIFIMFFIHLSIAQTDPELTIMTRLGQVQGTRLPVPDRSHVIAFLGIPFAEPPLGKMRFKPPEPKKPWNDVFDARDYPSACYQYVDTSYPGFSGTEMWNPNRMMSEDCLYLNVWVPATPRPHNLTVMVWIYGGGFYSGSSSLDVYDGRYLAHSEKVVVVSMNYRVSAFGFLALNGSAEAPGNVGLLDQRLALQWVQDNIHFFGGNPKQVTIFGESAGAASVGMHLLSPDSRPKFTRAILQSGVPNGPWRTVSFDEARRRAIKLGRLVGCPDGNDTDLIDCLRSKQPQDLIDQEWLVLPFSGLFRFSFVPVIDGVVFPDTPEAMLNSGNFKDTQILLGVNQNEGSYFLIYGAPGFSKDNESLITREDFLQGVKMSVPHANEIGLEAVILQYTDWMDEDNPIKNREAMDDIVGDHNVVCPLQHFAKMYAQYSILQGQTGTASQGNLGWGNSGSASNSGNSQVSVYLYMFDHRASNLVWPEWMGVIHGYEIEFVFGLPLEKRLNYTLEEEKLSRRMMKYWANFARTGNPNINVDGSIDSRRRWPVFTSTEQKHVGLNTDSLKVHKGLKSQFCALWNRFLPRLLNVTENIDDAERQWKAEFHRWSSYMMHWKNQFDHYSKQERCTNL

SMILES	inhibition [1]	IC50 [2]	IC50 [3]	also measured
O=[N+]([O-])c1ccccc1-c1nnc(Nc2ncccn2)o1	51.8%	> 50.1 µM	3390 nM	–
Brc1ccc(CSc2nnc(CSc3nc4ccccc4s3)o2)cc1	–	–	–	viability at 10 µM [4]: 95.7%
COc1ccc(-c2nnc(Nc3ncccn3)o2)cc1OC	49.5%	> 50.1 µM	1910 nM	–
Clc1ccccc1-c1nnc(Nc2ncccn2)o1	< 20%	> 50.1 µM	> 5010 nM	–
O=C1O[C@H]([C@@H](O)CO)C(O)=C1O	64.6%	–	–	–
c1cnc(Nc2nnc(-c3cccc4ccccc34)o2)nc1	60%	12 µM	302 nM	inhibition [5]: Dose-dependent effect; Activity [6]: Non-Toxic; Activity [7]: Dose-dependent effect; inhibition [8]: Active; Activity [9]: Non-Toxic; Activity [10]: Non-Toxic; Activity [11]: Non-Toxic; Activity [12]: Active; Activity [13]: Non-Toxic; Activity [14]: Non-Toxic; Activity [15]: Non-Toxic; Activity [16]: Non-Toxic; Papp at 20 h, 25 ug/ml [17]: 5.82 ×10⁻⁶ cm/s; Activity [18]: Dose-dependent effect; inhibition [19]: Active; Activity [20]: Active; Activity [21]: Active; Ki [22]: 170 nM; Activity [23]: Dose-dependent effect; IC50 at 24 h [24]: 79.4 µM
Oc1ccccc1-c1nnc(Nc2ncccn2)o1	58.8%	> 50.1 µM	> 5010 nM	–
COc1cc(-c2nnc(Nc3ncccn3)o2)cc(OC)c1OC	57.7%	> 50.1 µM	1230 nM	Papp at 20 h, 25 ug/ml [17]: 4.21 ×10⁻⁶ cm/s
O=[N+]([O-])c1ccc(-c2nnc(Nc3ncccn3)o2)cc1	< 20%	> 50.1 µM	> 5010 nM	–
COc1cc2c(cc1OC)C(=O)C(CC1CCN(Cc3ccccc3)CC1)C2 (configuration not stated)	< 20%	–	–	–
Brc1ccc(-c2nnc(Nc3ncccn3)o2)cc1	47.8%	22.9 µM	3720 nM	–
Cc1ccc(-c2nnc(Nc3ncccn3)o2)cc1	< 20%	> 50.1 µM	1620 nM	–
COc1ccc(-c2nnc(Nc3ncccn3)o2)cc1	45.8%	> 50.1 µM	1550 nM	–
Clc1ccc(-c2nnc(Nc3ncccn3)o2)cc1	46.2%	> 50.1 µM	2880 nM	–
Fc1ccc(-c2nnc(Nc3ncccn3)o2)cc1	41.9%	> 50.1 µM	2400 nM	–
Brc1cccc(-c2nnc(Nc3ncccn3)o2)c1	47.9%	20.4 µM	3310 nM	–
Oc1ccc(-c2nnc(Nc3ncccn3)o2)cc1	63.4%	> 50.1 µM	1740 nM	Papp at 20 h, 25 ug/ml [17]: 3.23 ×10⁻⁶ cm/s
C#CCOc1ccc(-c2cc(-c3ccc(OCCN4CCOCC4)cc3)nc(N)n2)cc1	–	–	–	IC50 [25]: 666 nM; IC50 [26]: 304 nM
c1ccc(-c2nnc(Nc3ncccn3)o2)cc1	51.4%	> 50.1 µM	2040 nM	–

— ChEMBL document CHEMBL4699439, “Design and development of novel N-(pyrimidin-2-yl)-1,3,4-oxadiazole hybrids to treat cognitive dysfunctions” (Bioorg Med Chem, 2019)
